Measured values collected from several papers.
Protocols differ between the studies behind these lines. pIC50: −log10 of the molar value.
Observed: cell growth or viability

COc1ccc(-c2ccc(-c3ccc(C(=N)N)nc3)s2)cc1Cl — GI50 (TK-10): 1.9 µM
Cc1c(CN(C)C(=O)/C=C/c2cnc3c(c2)CC(CCN)C(=O)N3)oc2ccccc12 (stereo not drawn) — inhibition (IMR-90; resazurin; 30 µM, 72 h): 12%
COc1cc(/C=N/n2c(C)nc3ccc(C)cc3c2=O)ccc1OCc1ccccc1 — viability (LoVo; LDH; 200 µg/mL, 24 h): 76.5%
C=CC(=O)Nc1cc(-n2c(=O)ccc3cnc4ccc(-c5ccc(NS(C)(=O)=O)cc5)cc4c32)ccc1C — GI50 (U2932; 48 h): 2.15 µM
COc1cccc(Oc2ccccc2NC(=O)CNC(=O)c2cccc3ccccc23)c1 — GI50 (TK-10; SRB; 48 h): 1.58 µM
CC(C)c1cc(C(=O)N2Cc3ccccc3C2)c(O)c2c1C=CC2 — pIC50 (UMUC3; ATP luminescence; 72 h): 4.23
COc1cc(NCC(=O)Nn2c(C)nc3ccc(Cl)cc3c2=O)cc(OC)c1OC — viability (LoVo; LDH; 200 µg/mL, 24 h): 59.5%
Cn1c(=O)c(NN=C2C(=O)Nc3ccccc32)nc2ccccc21 — inhibition (HT-29; 30 µM): 73%
COc1cc(/C=N/n2c(C)nc3ccc(Br)cc3c2=O)ccc1OCc1ccc(Cl)cc1 — viability (LoVo; LDH; 200 µg/mL, 24 h): 80%
COc1cc(-c2ccc(-c3ccc(C(=N)N)nc3)s2)cc(OC)c1OC — GI50 (TK-10): 3.19 µM
S=C([S][Au-][P+](CCCCCC[P+]([Au-][S]C(=S)n1cccn1)(c1ccccc1)c1ccccc1)(c1ccccc1)c1ccccc1)n1cccn1 — GI50 (TK-10): 11 µM
COc1ccc2c(c1)C(=NNc1ncnc3cc(OC)c(OC)cc13)C(=O)N2 — inhibition (HT-29; 10 µM): 20.9%
COc1cc(Nc2nccc(-c3cnn4nc(OC)ccc34)n2)cc(C(F)(F)F)c1 — pIC50 (LoVo; ATP luminescence): 6.80
CCN(CC)CCNC(=O)c1c(C)[nH]c(/C=C2\C(=O)Nc3ccc(F)cc32)c1C — inhibition (HT-29; 30 µM): 59.5%
C=CC(=O)N1CCC[C@@H](n2nc(-c3ccc(Oc4ccccc4)cc3)c3c(N)ncnc32)C1 — GI50 (U2932; 48 h): 5 µM
CCC1=C[C@@H]2CN(C1)Cc1c([nH]c3ccccc13)[C@@](C(=O)OC)(c1cc3c(cc1OC)N(C)[C@H]1[C@@](O)(C(=O)OC)[C@H](OC(C)=O)[C@]4(CC)C=CCN5CC[C@]31[C@@H]54)C2 — IC80 (LLC-PK1; 72 h): 0.011 µM
CC(C)c1cc(C(=O)N2Cc3ccccc3C2)c(O)c2c1C(=O)CC2 — pIC50 (UMUC3; ATP luminescence; 72 h): 4.26
CC[C@@H]1C=CC(=O)O[C@@H]1C[C@@H](O)[C@H](C)[C@H](O)[C@@H](C)Cc1ccc(F)cc1 — GI50 (A2780; MTT; 48 h): 0.0297 µM
